Source: ChEMBL document CHEMBL5661977, “BI 6727, a Polo-like kinase inhibitor with improved pharmacokinetic profile and broad antitumor activity” (Clin Cancer Res, 2009)
Active and inactive are the calls of the source. The rule behind the calls is not given here.

How the values were obtained:
[1] = Clearance in Wistar rat at 10 mg/kg, iv by HPLC-MS/MS analysis; assay type: ADME, organism-based; settings: in vivo
Outline: (§1)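 Male Wistar Crl:WI (Han) rats, n = 4, given a single 5-min i.v. infusion. BI 6727 measured in EDTA plasma at various times after the infusion started, by HPLC-MS/MS with internal standard. Parameters came from noncompartmental analysis. Terminal half-life was taken from the last two time points after i.v. dosing.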

HCT-116 [2] = assay: Antimitotic activity against human HCT-116 cells assessed as inhibition of cell proliferation incubated for 72 hrs by Alamar blue based fluorescence spectrophotometric analysis; assay type: functional; settings: HCT-116, 72 h
Outline: (§2)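 Cancer cell lines were cultured per supplier instructions and exposed to various inhibitor concentrations for 72 h. Growth was read as Alamar blue conversion by fluorescence. EC50 (50% growth inhibition) was extrapolated from the dose-response curve fit.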

BRO melanoma cell line = assay: Antimitotic activity against human BRO melanoma cell line assessed as inhibition of cell proliferation incubated for 72 hrs by Alamar blue based fluorescence spectrophotometric analysis; assay type: functional
HL-60 = assay: Antimitotic activity against human HL-60 cells assessed as inhibition of cell proliferation incubated for 72 hrs by Alamar blue based fluorescence spectrophotometric analysis; assay type: functional; settings: HL-60, 72 h; outline: as §2
THP-1 = assay: Antimitotic activity against human THP-1 cells assessed as inhibition of cell proliferation incubated for 72 hrs by Alamar blue based fluorescence spectrophotometric analysis; assay type: functional; settings: THP-1, 72 h; outline: as §2
Raji = assay: Antimitotic activity against human Raji cells assessed as inhibition of cell proliferation incubated for 72 hrs by Alamar blue based fluorescence spectrophotometric analysis; assay type: functional; outline: as §2
NCI-H460 [3] = assay: Antimitotic activity against human NCI-H460 cells assessed as increase in the sub-G1 phase at 100 nmol/L incubated for 48 hrs by PI staining based flow cytometric analysis; assay type: functional, cell-based
Outline: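 Log-phase NCI-H460 cells were treated with 0.1% DMSO or inhibitor (dose series for 24 h; 100 nmol/L time course at 0, 24, 48, 72 h). Cells were fixed in 80% ethanol, permeabilized with 0.25% Triton X-100 for 5 min, then given 0.1% RNase plus 10 µg/mL propidium iodide for 20 min at RT. DNA content was read by flow cytometry.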

NCI-H460 [4] = assay: Induction of apoptosis in human NCI-H460 cells assessed as cleaved PRAP fragment level at 100 nmol/L incubated for 24 hrs by westernblot analysis; assay type: functional, cell-based
Outline: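 Exponentially growing NCI-H460 cells treated with compound or DMSO control for 24 or 48 h, then harvested. Cleaved PARP fragment detected by Western blot.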

[5] = Cmax in Wistar rat at 10 mg/kg, iv by HPLC-MS/MS analysis; assay type: ADME, organism-based; settings: in vivo; outline: as §1
[6] = Half life in Wistar rat at 10 mg/kg, iv by HPLC-MS/MS analysis; assay type: ADME, organism-based; settings: in vivo; outline: as §1
[7] = Cmax in Wistar rat at 30 mg/kg, po by HPLC-MS/MS analysis; assay type: ADME, organism-based; settings: in vivo
Outline: (§3)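 Single oral gavage of BI 6727 suspended in 0.5% hydroxyethyl-cellulose (10 mL/kg) to female nude mice or male Wistar rats. EDTA plasma levels measured over time by HPLC-MS/MS with internal standard. AUC0-24 by trapezoidal rule. Parameters from noncompartmental analysis.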

[8] = Half life in BomTac:NMRI-Foxn1nu mouse at 35 mg/kg, iv by HPLC-MS/MS analysis; assay type: ADME, organism-based; settings: in vivo
Outline: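 Female nude mice, n = 3, single i.v. dose (vehicle 0.1 N HCl diluted with 0.9% NaCl, 10 mL/kg). BI 6727 measured in EDTA plasma at several times by HPLC-MS/MS with internal standard. Parameters came from noncompartmental analysis. Terminal half-life was taken from the last two time points after i.v. dosing.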

[9] = Cmax in BomTac:NMRI-Foxn1nu mouse at 50 mg/kg, po by HPLC-MS/MS analysis; assay type: ADME, organism-based; settings: in vivo; outline: as §3
[10] = Oral bioavailability in BomTac:NMRI-Foxn1nu mouse at 50 mg/kg by HPLC-MS/MS analysis; assay type: ADME, organism-based; settings: in vivo; outline: as §3
HCT-116 [11] = assay: Antitumor activity against human HCT-116 cells xenografted in BomTac:NMRI-Foxn1nu mouse assessed as T/C at 15 mg/kg, iv administered twice a week upto 6 weeks relative to control; assay type: functional
Outline: (§4)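 Female nude mice bore s.c. HCT 116 (2×10^6 cells), NCI-H460 (1×10^6 cells) or serially transplanted CXB1 tumor pieces. At ~50–100 mm³, mice were randomized into groups of 10 and dosed i.v. (0.1 N HCl/saline) or by gavage (0.5% hydroxyethyl-cellulose) at 10 mL/kg. Calipers read thrice weekly, volume = length×width²×π/6. T/C from median volumes on the last day.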

HCT-116 [12] = assay: Antitumor activity against human HCT-116 cells xenografted in BomTac:NMRI-Foxn1nu mouse assessed as T/C at 25 mg/kg, po administered twice a week upto 6 weeks relative to control; assay type: functional; outline: as §4
NCI-H460 [13] = assay: Antitumor activity against human NCI-H460 cells xenografted in BomTac:NMRI-Foxn1nu mouse assessed as T/C at 10 mg/kg, po administered daily upto 6 weeks relative to control; assay type: functional; outline: as §4
[14] = AUC (0 to 24 hrs) in human HCT-116 cells xenografted in BomTac:NMRI-Foxn1nu mouse at 20 mg/kg, iv administered twice a week upto 6 weeks by HPLC-MS/MS analysis; assay type: ADME, organism-based; settings: in vivo, 1008 h
[15] = AUC (0 to 24 hrs) in human HCT-116 cells xenografted in BomTac:NMRI-Foxn1nu mouse at 20 mg/kg, iv administered once a week upto 6 weeks by HPLC-MS/MS analysis; assay type: ADME, organism-based; settings: in vivo, 1008 h
[16] = AUC (0 to 24 hrs) in human NCI-H460 cells xenografted in BomTac:NMRI-Foxn1nu mouse at 70 mg/kg, po administered once a week upto 6 weeks by HPLC-MS/MS analysis; assay type: ADME, organism-based; settings: in vivo, 1008 h
HCT-116 [17] = assay: Antitumor activity against human HCT-116 cells xenografted in BomTac:NMRI-Foxn1nu mouse assessed as tumor growth delay at 20 mg/kg, iv administered twice a week on consecutive days; assay type: functional, organism-based; outline: as §4
HCT-116 [18] = assay: Antitumor activity against human HCT-116 cells xenografted in BomTac:NMRI-Foxn1nu mouse assessed as tumor growth delay at 25 mg/kg, iv administered twice a week on consecutive days; assay type: functional, organism-based; outline: as §4
HCT-116 [19] = assay: Antitumor activity against human HCT-116 cells xenografted in BomTac:NMRI-Foxn1nu mouse assessed as tumor regression at 25 mg/kg, iv administered twice a week on consecutive days; assay type: functional, organism-based; outline: as §4
Mus musculus = assay: Antitumor against human CXB1 cells xenografted in BomTac:NMRI-Foxn1nu mouse assessed as suppression in tumor growth at 15 mg/kg, iv administered once a week on consecutive days; assay type: functional, organism-based; settings: CXB1 cell, in the assay text read “twice a week” for “once a week”; outline: as §4
[20] = Drug uptake in human HCT-116 cells xenografted in BomTac:NMRI-Foxn1nu mouse at 35 mg/kg, iv measured after 168 hrs by HPLC-MS/MS analysis; assay type: ADME, organism-based, Neoplasm; settings: tumour (HCT-116 xenograft)
Outline: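 Female nude mice bearing s.c. HCT 116 xenografts (2 × 10⁶ cells), n = 3 per time point, given a single i.v. dose. Tumor, organs and EDTA plasma collected at 1, 8, 24, 48, 96 and 168 h. Tissue extracts and plasma analysed by HPLC-MS/MS. Tissue nmol/mg converted to nmol/L assuming density 1.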

CC[C@@H]1C(=O)N(C)c2cnc(Nc3ccc(C(=O)N[C@H]4CC[C@H](N5CCN(CC6CC6)CC5)CC4)cc3OC)nc2N1C(C)C [VOLASERTIB] showed a clearance [1] of 8.9 mL/min/kg, an EC50 (HCT-116 [2]) of 23 nM and an EC50 (BRO melanoma cell line) of 11 nM. The EC50 (HL-60) was 32 nM, the EC50 (THP-1) was 36 nM and the EC50 (Raji) was 37 nM. The Activity (NCI-H460 [3]) was “Active”, the Activity (NCI-H460 [4]) was “Active” and the Cmax [5] was 11.9 µM. It also gave a half-life [6] of 54 h, a Cmax [7] of 2.2 µM and a half-life [8] of 46 h. For the same molecule, the Cmax [9] was 5.7 µM, the bioavailability [10] was 41% and the T/C (HCT-116 [11]) was 1%. It also gave a T/C (HCT-116 [12]) of 2%, a T/C (NCI-H460 [13]) of 6% and an AUC [14] of 66 µM·h. The AUC [15] was 40 µM·h, the AUC [16] was 58 µM·h and the Activity (HCT-116 [17]) was “Active”. The Activity (HCT-116 [18]) was “Active”, the Activity (HCT-116 [19]) was “Active” and the Activity (Mus musculus) was “Active”. For the same molecule, the concentration at 168 h [20] was 4 µM.
